Experimental data: ChEMBL document CHEMBL2034971, “Appraisal of GABA and PABA as linker: design and synthesis of novel benzamide based histone deacetylase inhibitors” (Eur J Med Chem, 2012)

Experiments:
[1] = test system: U-251; experiment: Growth inhibition of human U251 cells after 2 days by MTT assay; format: functional; conditions: U-251, 48 h
[2] = biological target: Histone deacetylase 1 (Homo sapiens, UniProt Q13547); experiment: Inhibition of HDAC1 using Fluor de Lys as substrate by fluorescence analysis
Chain of Histone deacetylase 1 (Q13547 whole entry): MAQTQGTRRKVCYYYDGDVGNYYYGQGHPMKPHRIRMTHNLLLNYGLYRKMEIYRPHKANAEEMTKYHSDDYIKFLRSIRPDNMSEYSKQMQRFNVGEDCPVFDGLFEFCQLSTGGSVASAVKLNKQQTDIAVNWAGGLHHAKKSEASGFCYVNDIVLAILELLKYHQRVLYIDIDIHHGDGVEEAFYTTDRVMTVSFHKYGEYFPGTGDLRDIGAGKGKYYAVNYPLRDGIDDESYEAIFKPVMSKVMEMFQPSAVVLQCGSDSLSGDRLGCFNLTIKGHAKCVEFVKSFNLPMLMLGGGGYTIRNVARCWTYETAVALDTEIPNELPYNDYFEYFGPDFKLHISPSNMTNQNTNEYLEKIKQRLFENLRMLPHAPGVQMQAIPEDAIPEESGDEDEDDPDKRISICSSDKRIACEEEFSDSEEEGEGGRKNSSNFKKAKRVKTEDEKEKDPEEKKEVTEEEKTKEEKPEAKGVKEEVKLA

[3] = Antitumor activity against mouse EAC cells allografted in Swiss albino mouse assessed as decrease in tumor cell at 0.2 mmol/kg, ip administered from day 1 to day 7 every 24 hrs; format: functional; conditions: Ehrlich
Procedure, shortened: (§1)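 EAC cells kept by intraperitoneal passage in Swiss albino mice (18-20 g, 10 weeks) every 10 days; 9-day-old cells in isotonic saline adjusted to 10×10^6 cells/mL, 0.1 mL per 10 g injected ip on day 0. Seven daily ip doses in PBS pH 7.2 (0.1 mL/10 g), days 1-7; vehicle control. Day 8 sacrifice after 6 h fast.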

[4] = Antitumor activity against mouse EAC cells allografted in Swiss albino mouse assessed as decrease in tumor weight at 0.2 mmol/kg, ip administered from day 1 to day 7 every 24 hrs; format: functional; conditions: Ehrlich; procedure, shortened: as §1
[5] = test system: HCT-116; experiment: Growth inhibition of human HCT116 cells after 2 days by MTT assay; format: functional; conditions: HCT-116, 48 h; for CC50: read-out: LC50 (the source's name)

Nc1ccccc1NC(=O)CCCNCC(=O)Nc1ccccc1Cl
GI50 [1]: 28.6 µM
LC50 (concentration killing 50% of cells) [1]: > 100 µM
TGI [1]: > 100 µM
IC50 [2]: 2.9 µM
inhibition in vivo at 200 µmol/kg [3]: 12.7%
inhibition in vivo at 200 µmol/kg [4]: 21.4%
GI50 [5]: 21.8 µM
TGI [5]: > 100 µM
CC50 [5]: > 100 µM

Nc1ccccc1NC(=O)c1ccc(NCC(=O)Nc2ccc(Cl)cc2)cc1
GI50 [1]: 9.4 µM
LC50 (concentration killing 50% of cells) [1]: > 100 µM
TGI [1]: 62.5 µM
IC50 [2]: 1 µM
inhibition in vivo at 200 µmol/kg [3]: 73.3%
inhibition in vivo at 200 µmol/kg [4]: 79.4%
GI50 [5]: 4.2 µM
TGI [5]: 62.5 µM
CC50 [5]: > 100 µM

Nc1ccccc1NC(=O)c1ccc(NCC(=O)Nc2ccccc2)cc1
GI50 [1]: 65 µM
LC50 (concentration killing 50% of cells) [1]: > 100 µM
TGI [1]: > 100 µM
IC50 [2]: 7.4 µM
inhibition in vivo at 200 µmol/kg [3]: 30.5%
inhibition in vivo at 200 µmol/kg [4]: 18.5%
GI50 [5]: 45.3 µM
TGI [5]: > 100 µM
CC50 [5]: > 100 µM

Nc1ccccc1NC(=O)CCCNCC(=O)Nc1ccccc1[N+](=O)[O-]
GI50 [1]: 32 µM
LC50 (concentration killing 50% of cells) [1]: > 100 µM
TGI [1]: > 100 µM
IC50 [2]: 3.1 µM
inhibition in vivo at 200 µmol/kg [3]: 10.5%
inhibition in vivo at 200 µmol/kg [4]: 41.3%
GI50 [5]: 2.8 µM
TGI [5]: 32 µM
CC50 [5]: > 100 µM

Nc1ccccc1NC(=O)c1ccc(NCC(=O)Nc2cc(Cl)ccc2Cl)cc1
GI50 [1]: 38.6 µM
LC50 (concentration killing 50% of cells) [1]: > 100 µM
TGI [1]: > 100 µM
IC50 [2]: 8.6 µM
inhibition in vivo at 200 µmol/kg [3]: 56.2%
inhibition in vivo at 200 µmol/kg [4]: 58.3%
GI50 [5]: 7.9 µM
TGI [5]: 66 µM
CC50 [5]: > 100 µM

Nc1ccccc1NC(=O)c1ccc(NCC(=O)Nc2ccc(Br)cc2)cc1
GI50 [1]: 10.8 µM
LC50 (concentration killing 50% of cells) [1]: > 100 µM
TGI [1]: 45 µM
IC50 [2]: 1.6 µM
inhibition in vivo at 200 µmol/kg [3]: 73.5%
inhibition in vivo at 200 µmol/kg [4]: 76.3%
GI50 [5]: 6.8 µM
TGI [5]: 47.5 µM
CC50 [5]: > 100 µM

Nc1ccccc1NC(=O)c1ccc(NCC(=O)Nc2cccc([N+](=O)[O-])c2)cc1
GI50 [1]: 13.5 µM
LC50 (concentration killing 50% of cells) [1]: > 100 µM
TGI [1]: 52 µM
IC50 [2]: 1.4 µM
inhibition in vivo at 200 µmol/kg [3]: 40.4%
inhibition in vivo at 200 µmol/kg [4]: 67.6%
GI50 [5]: 1.1 µM
TGI [5]: 9 µM
CC50 [5]: > 100 µM

COc1ccc(NC(=O)CNCCCC(=O)Nc2ccccc2N)cc1
GI50 [1]: 34 µM
LC50 (concentration killing 50% of cells) [1]: > 100 µM
TGI [1]: > 100 µM
IC50 [2]: 3.6 µM
inhibition in vivo at 200 µmol/kg [3]: 63.3%
inhibition in vivo at 200 µmol/kg [4]: 63.8%
GI50 [5]: 8.6 µM
TGI [5]: 44 µM
CC50 [5]: > 100 µM

Nc1ccccc1NC(=O)CCCNCC(=O)Nc1cc(Cl)ccc1Cl
GI50 [1]: 44 µM
LC50 (concentration killing 50% of cells) [1]: > 100 µM
TGI [1]: > 100 µM
IC50 [2]: 8.9 µM
inhibition in vivo at 200 µmol/kg [3]: 50.9%
inhibition in vivo at 200 µmol/kg [4]: 50%
GI50 [5]: 31 µM
TGI [5]: 78 µM
CC50 [5]: > 100 µM

Nc1ccccc1NC(=O)c1ccc(NCC(=O)Nc2ccccc2[N+](=O)[O-])cc1
GI50 [1]: 18 µM
LC50 (concentration killing 50% of cells) [1]: > 100 µM
TGI [1]: 83 µM
IC50 [2]: 2 µM
inhibition in vivo at 200 µmol/kg [3]: 19.7%
inhibition in vivo at 200 µmol/kg [4]: 12.9%
GI50 [5]: 3.5 µM
TGI [5]: 25 µM
CC50 [5]: > 100 µM

Nc1ccccc1NC(=O)CCCNCC(=O)Nc1ccccc1
GI50 [1]: > 100 µM
LC50 (concentration killing 50% of cells) [1]: > 100 µM
TGI [1]: > 100 µM
IC50 [2]: 9.2 µM
inhibition in vivo at 200 µmol/kg [3]: 19.1%
inhibition in vivo at 200 µmol/kg [4]: 25%
GI50 [5]: 70.4 µM
TGI [5]: > 100 µM
CC50 [5]: > 100 µM

Nc1ccccc1NC(=O)CCCNCC(=O)Nc1cccc([N+](=O)[O-])c1
GI50 [1]: 15 µM
LC50 (concentration killing 50% of cells) [1]: > 100 µM
TGI [1]: 93.5 µM
IC50 [2]: 2.3 µM
inhibition in vivo at 200 µmol/kg [3]: 36%
inhibition in vivo at 200 µmol/kg [4]: 40.6%
GI50 [5]: 0.9 µM
TGI [5]: 22.5 µM
CC50 [5]: > 100 µM

Nc1ccccc1NC(=O)CCCNCC(=O)Nc1cccc(Cl)c1
GI50 [1]: 19.5 µM
LC50 (concentration killing 50% of cells) [1]: > 100 µM
TGI [1]: > 100 µM
IC50 [2]: 1.8 µM
inhibition in vivo at 200 µmol/kg [3]: 22.5%
inhibition in vivo at 200 µmol/kg [4]: 32.1%
GI50 [5]: 11.6 µM
TGI [5]: 75 µM
CC50 [5]: > 100 µM

COc1ccc(NC(=O)CNc2ccc(C(=O)Nc3ccccc3N)cc2)cc1
GI50 [1]: 25.5 µM
LC50 (concentration killing 50% of cells) [1]: > 100 µM
TGI [1]: > 100 µM
IC50 [2]: 3.1 µM
inhibition in vivo at 200 µmol/kg [3]: 62.3%
inhibition in vivo at 200 µmol/kg [4]: 66.6%
GI50 [5]: 7.5 µM
TGI [5]: 38 µM
CC50 [5]: > 100 µM

Cc1ccc(NC(=O)CNc2ccc(C(=O)Nc3ccccc3N)cc2)cc1
GI50 [1]: 84 µM
LC50 (concentration killing 50% of cells) [1]: > 100 µM
TGI [1]: > 100 µM
IC50 [2]: 4.5 µM
inhibition in vivo at 200 µmol/kg [3]: 25.2%
inhibition in vivo at 200 µmol/kg [4]: 43.3%
GI50 [5]: 12.6 µM
TGI [5]: > 100 µM
CC50 [5]: > 100 µM

Nc1ccccc1NC(=O)CCCNCC(=O)Nc1ccc(Br)cc1
GI50 [1]: 10.4 µM
LC50 (concentration killing 50% of cells) [1]: > 100 µM
TGI [1]: 80 µM
IC50 [2]: 1.7 µM
inhibition in vivo at 200 µmol/kg [3]: 68.7%
inhibition in vivo at 200 µmol/kg [4]: 73.8%
GI50 [5]: 7.7 µM
TGI [5]: 55.5 µM
CC50 [5]: > 100 µM

Nc1ccccc1NC(=O)CCCNCC(=O)Nc1ccc([N+](=O)[O-])cc1
GI50 [1]: 9.4 µM
LC50 (concentration killing 50% of cells) [1]: > 100 µM
TGI [1]: 66 µM
IC50 [2]: 0.9 µM
inhibition in vivo at 200 µmol/kg [3]: 76.5%
inhibition in vivo at 200 µmol/kg [4]: 78.5%
GI50 [5]: 0.6 µM
TGI [5]: 8.5 µM
CC50 [5]: > 100 µM

Nc1ccccc1NC(=O)c1ccc(NCC(=O)Nc2ccc([N+](=O)[O-])cc2)cc1
GI50 [1]: 8.2 µM
LC50 (concentration killing 50% of cells) [1]: > 100 µM
TGI [1]: 42.5 µM
IC50 [2]: 0.7 µM
inhibition in vivo at 200 µmol/kg [3]: 77.5%
inhibition in vivo at 200 µmol/kg [4]: 83.3%
GI50 [5]: 0.6 µM
TGI [5]: 6.5 µM
CC50 [5]: > 100 µM

Nc1ccccc1NC(=O)CCCNCC(=O)Nc1ccc(Cl)cc1
GI50 [1]: 11.4 µM
LC50 (concentration killing 50% of cells) [1]: > 100 µM
TGI [1]: 75 µM
IC50 [2]: 1.4 µM
inhibition in vivo at 200 µmol/kg [3]: 75%
inhibition in vivo at 200 µmol/kg [4]: 72.7%
GI50 [5]: 5.5 µM
TGI [5]: 45 µM
CC50 [5]: > 100 µM

Cc1ccc(NC(=O)CNCCCC(=O)Nc2ccccc2N)cc1
GI50 [1]: 57 µM
LC50 (concentration killing 50% of cells) [1]: > 100 µM
TGI [1]: > 100 µM
IC50 [2]: 7.5 µM
inhibition in vivo at 200 µmol/kg [3]: 18.9%
inhibition in vivo at 200 µmol/kg [4]: 42.8%
GI50 [5]: 17.9 µM
TGI [5]: > 100 µM
CC50 [5]: > 100 µM

Nc1ccccc1NC(=O)c1ccc(NCC(=O)Nc2ccccc2Cl)cc1
GI50 [1]: 24.2 µM
LC50 (concentration killing 50% of cells) [1]: > 100 µM
TGI [1]: > 100 µM
IC50 [2]: 2.9 µM
inhibition in vivo at 200 µmol/kg [3]: 31.4%
inhibition in vivo at 200 µmol/kg [4]: 43.3%
GI50 [5]: 9.5 µM
TGI [5]: > 100 µM
CC50 [5]: > 100 µM
